Activity calls are given as the source filed them. Unless noted, the calls are words filed in the database; no cut-off is given here.
What was measured:
[1] = Volume of distribution at steady state in Wistar rat at 1 mg/kg, iv after 8 hrs; assay type: ADME, organism-based; parameters: dose 1 mg/kg, route intravenous; settings: in vivo, read-out: Vss
In short: (§1)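 Male Wistar rats, fasted overnight, dosed iv at 1 mg/kg. Blood sampled from 0.1 to 24 h; plasma stored at -20 °C. Levels measured by isocratic HPLC-UV (225 nm) after on-line solid-phase extraction, or by HPLC-MS (ESI+) for one analyte. Parameters from noncompartmental analysis.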

[2] = biological target: CYP3A4 (Homo sapiens, UniProt P08684); test: Inhibition of CYP3A4 in human microsomes at 25 uM; assay type: ADME, Microsome
[3] = Clearance in Wistar rat at 1 mg/kg, iv after 8 hrs; assay type: ADME, organism-based; parameters: dose 1 mg/kg, route intravenous; settings: in vivo; in short: as §1
[4] = biological target: T1, Adrenergic receptor alpha-1 (Rattus norvegicus, UniProt P15823+P23944+P43140); test: Displacement of [3H]prazosin from adrenergic alpha-1 receptor in rat brain membranes; assay type: cell membranes
T1 sequence (P15823 whole entry): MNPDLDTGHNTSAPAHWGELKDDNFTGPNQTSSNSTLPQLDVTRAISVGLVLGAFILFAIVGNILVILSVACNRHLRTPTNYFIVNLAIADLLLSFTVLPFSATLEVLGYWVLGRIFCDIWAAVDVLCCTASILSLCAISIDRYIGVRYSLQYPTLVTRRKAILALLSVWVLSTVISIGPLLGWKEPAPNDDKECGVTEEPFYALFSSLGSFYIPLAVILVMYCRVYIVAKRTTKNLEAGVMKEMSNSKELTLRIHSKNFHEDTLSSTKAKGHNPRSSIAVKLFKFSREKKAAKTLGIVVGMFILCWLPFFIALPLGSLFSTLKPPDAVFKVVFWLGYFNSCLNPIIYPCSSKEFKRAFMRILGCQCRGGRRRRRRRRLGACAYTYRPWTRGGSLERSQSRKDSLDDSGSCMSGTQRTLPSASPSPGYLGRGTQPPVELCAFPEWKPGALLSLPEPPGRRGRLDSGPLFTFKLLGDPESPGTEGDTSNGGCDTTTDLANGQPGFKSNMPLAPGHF
T1 sequence (P23944 whole entry): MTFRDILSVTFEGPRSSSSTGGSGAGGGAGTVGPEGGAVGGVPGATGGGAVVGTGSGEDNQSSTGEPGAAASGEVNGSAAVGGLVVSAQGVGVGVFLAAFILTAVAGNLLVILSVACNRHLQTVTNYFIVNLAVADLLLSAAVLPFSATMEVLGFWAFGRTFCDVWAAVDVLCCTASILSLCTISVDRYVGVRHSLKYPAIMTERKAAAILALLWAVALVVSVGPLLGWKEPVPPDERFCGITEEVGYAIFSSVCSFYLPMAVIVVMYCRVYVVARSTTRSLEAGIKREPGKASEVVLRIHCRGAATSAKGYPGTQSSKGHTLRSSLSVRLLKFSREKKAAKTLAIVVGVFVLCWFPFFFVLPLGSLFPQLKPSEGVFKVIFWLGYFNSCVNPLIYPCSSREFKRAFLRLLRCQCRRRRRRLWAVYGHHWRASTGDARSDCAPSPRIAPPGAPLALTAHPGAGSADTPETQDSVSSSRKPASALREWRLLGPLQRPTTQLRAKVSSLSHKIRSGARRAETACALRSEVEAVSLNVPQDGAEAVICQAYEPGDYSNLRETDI
T1 sequence (P43140 whole entry): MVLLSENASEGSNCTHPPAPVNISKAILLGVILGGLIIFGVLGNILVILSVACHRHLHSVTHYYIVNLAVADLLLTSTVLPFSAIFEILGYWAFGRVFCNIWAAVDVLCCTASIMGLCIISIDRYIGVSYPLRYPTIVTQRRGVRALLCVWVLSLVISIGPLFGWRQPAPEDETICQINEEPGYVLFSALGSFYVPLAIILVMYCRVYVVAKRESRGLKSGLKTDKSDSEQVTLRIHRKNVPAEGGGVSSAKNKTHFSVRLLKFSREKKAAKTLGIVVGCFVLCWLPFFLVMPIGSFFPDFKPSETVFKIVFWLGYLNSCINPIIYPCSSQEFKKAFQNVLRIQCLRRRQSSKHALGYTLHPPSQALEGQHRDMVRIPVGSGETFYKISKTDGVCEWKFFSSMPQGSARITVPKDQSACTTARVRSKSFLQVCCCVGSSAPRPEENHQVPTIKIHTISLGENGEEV
In short: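 Rat brain membranes (340 µg protein/mL) with 0.25 nM [3H]-prazosin in 50 mM Tris-HCl pH 7.7, room temperature, 60 min, filtration. Nonspecific binding with 100 µM prazosin. Several concentrations run in duplicate; IC50 by nonlinear regression.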

[5] = test system: Rattus norvegicus; test: Inhibition of increase in histamine-induced cutaneous vascular permeability in orally dosed Wistar rat model after 8 hrs; assay type: functional; settings: po
In short: (§2)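 Male Wistar rats (150-175 g), fasted, dosed orally in 0.5% methylcellulose/0.1% Tween 80 (10 mL/kg), n=5. At 1 or 8 h after dosing, four intradermal injections of 5 µg histamine were given, plus iv 0.5% Evans Blue. Papule area (ellipse) measured 1 h later. ED50 in mg/kg po.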

[6] = test system: Rattus norvegicus; test: Inhibition of increase in histamine-induced cutaneous vascular permeability in orally dosed Wistar rat model after 4 hrs; assay type: functional; settings: po
In short: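 Fasted male rats (150-175 g; n=5 per condition) dosed orally in 0.5% methylcellulose/0.1% Tween 80. At 4 h, under light ether, received four intradermal injections of 5 µg histamine, then 0.5% Evans Blue iv. Killed 1 h later. Papule area from maximum and minimum diameters (ellipse); inhibition of papule area; ED50 (mg/kg, po).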

[7] = test system: Rattus norvegicus; test: Inhibition of increase in histamine-induced cutaneous vascular permeability in orally dosed Wistar rat model after 1 hrs; assay type: functional; settings: po; in short: as §2
[8] = test system: Cavia porcellus; test: Effect on QT interval prolongation in Dunkin-Hartley guinea pigs at 30 mg/kg, iv; assay type: functional, organism-based; parameters: dose 30 mg/kg
In short: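 Male guinea pigs (500-600 g), urethane 1.5 g/kg anaesthesia, ventilated (10 mL/kg, 60 cycles/min). Stabilised at least 30 min, then 3-min jugular iv perfusion at 3, 10 and 30 mg/kg. Surface ECG recorded at end of perfusion and at 15, 30, 45 and 60 min. QTc by Bazett; change in ms from baseline. Vehicle-only controls.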

[9] = biological target: Histamine H1 receptor (Mus musculus) (UniProt P70174); test: Ex vivo displacement of [3H]mepyramine from brain histamine H1 receptor in orally dosed Swiss Albino mouse; assay type: functional, organism-based
In short: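 Overnight-fasted male mice (20-25 g) dosed orally at several doses (0.5% methylcellulose/0.1% Tween 80, 10 mL/kg), killed 90 min later. Whole brain homogenised in ice-cold 0.05 M Na+/K+ phosphate pH 7.4; aliquots incubated in triplicate with 2 nM final [3H]-mepyramine, 40 min at 30 °C, then filtered. Nonspecific binding from 30 mg/kg po D-chlorpheniramine; total binding from vehicle. Three animals per dose; ED50 reported.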

[10] = Half life in Wistar rat at 1 mg/kg, iv after 8 hrs; assay type: ADME, organism-based; parameters: dose 1 mg/kg, route intravenous; settings: in vivo; in short: as §1
[11] = biological target: Histamine H1 receptor (Cavia porcellus) (UniProt P31389); test: Displacement of [3H]mepyramine from histamine H1 receptor in guinea pig cerebellum membranes at […]; assay type: cell membranes; settings: Membrane
In short: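 Guinea-pig cerebellum membranes (160 µg/mL) incubated at 30 °C for 30 min with 0.7 nM [3H]-mepyramine, 0.5 mL final volume; filtration, bound radioactivity counted. Nonspecific binding with 10 µM promethazine. At least six concentrations in duplicate; IC50 by nonlinear regression. Stocks 10^-2 M in DMSO, further dilutions in 50% DMSO.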

[12] = biological target: Adrenergic receptor alpha-1 (Rattus norvegicus) (UniProt P15823+P23944+P43140); test: Displacement of [3H]prazosin from adrenergic alpha-1 receptor in rat brain membranes at 10 uM; assay type: cell membranes
[13] = biological target: Histamine H1 receptor (Cavia porcellus, UniProt P31389); test: Displacement of [3H]mepyramine from histamine H1 receptor in guinea pig cerebellum membranes; assay type: cell membranes, Membrane
In short: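 Guinea pig cerebellum membranes (160 µg/mL) incubated with 0.7 nM [3H]-mepyramine at 30 °C for 30 min, 0.5 mL final volume, ended by filtration. Nonspecific binding with 10 µM promethazine. At least six concentrations in duplicate; IC50 by nonlinear regression. Compound stocks 10^-2 M in DMSO, diluted in 50% DMSO.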

[14] = test system: Cavia porcellus; test: Effect on QT interval prolongation in Dunkin-Hartley guinea pigs at 3 mg/kg, iv; assay type: functional, organism-based; parameters: dose 3 mg/kg
[15] = test system: Cavia porcellus; test: Effect on QT interval prolongation in Dunkin-Hartley guinea pigs at 10 mg/kg, iv; assay type: functional, organism-based; parameters: dose 10 mg/kg

Sequence of Histamine H1 receptor (P31389 whole entry): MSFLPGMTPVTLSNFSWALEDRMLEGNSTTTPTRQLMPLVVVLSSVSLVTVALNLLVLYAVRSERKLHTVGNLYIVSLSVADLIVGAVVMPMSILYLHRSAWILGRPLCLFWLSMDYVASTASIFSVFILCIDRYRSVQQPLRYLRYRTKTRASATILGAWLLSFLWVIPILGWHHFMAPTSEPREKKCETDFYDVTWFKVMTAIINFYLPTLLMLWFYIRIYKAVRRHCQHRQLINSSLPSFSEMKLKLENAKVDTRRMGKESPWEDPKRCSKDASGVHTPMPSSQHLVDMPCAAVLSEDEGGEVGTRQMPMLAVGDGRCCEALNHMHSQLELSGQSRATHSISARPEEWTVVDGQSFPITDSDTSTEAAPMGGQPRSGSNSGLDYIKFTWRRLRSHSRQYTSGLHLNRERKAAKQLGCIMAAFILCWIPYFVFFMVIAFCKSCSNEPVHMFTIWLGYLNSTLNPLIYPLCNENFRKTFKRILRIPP
Sequence of Histamine H1 receptor (Mus musculus) (P70174 whole entry): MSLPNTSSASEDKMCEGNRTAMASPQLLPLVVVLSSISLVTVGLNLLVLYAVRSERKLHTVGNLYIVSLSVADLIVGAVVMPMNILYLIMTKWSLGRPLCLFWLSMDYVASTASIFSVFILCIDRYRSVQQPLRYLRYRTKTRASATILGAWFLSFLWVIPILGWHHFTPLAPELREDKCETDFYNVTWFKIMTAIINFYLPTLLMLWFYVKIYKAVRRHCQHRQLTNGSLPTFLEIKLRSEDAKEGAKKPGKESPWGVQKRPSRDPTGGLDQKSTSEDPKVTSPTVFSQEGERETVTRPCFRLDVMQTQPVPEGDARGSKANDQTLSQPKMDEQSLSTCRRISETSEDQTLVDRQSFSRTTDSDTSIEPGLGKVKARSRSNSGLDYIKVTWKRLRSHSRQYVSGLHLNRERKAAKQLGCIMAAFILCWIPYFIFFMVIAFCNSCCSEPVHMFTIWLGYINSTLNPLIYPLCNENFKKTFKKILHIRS
Sequence of CYP3A4 (P08684 whole entry): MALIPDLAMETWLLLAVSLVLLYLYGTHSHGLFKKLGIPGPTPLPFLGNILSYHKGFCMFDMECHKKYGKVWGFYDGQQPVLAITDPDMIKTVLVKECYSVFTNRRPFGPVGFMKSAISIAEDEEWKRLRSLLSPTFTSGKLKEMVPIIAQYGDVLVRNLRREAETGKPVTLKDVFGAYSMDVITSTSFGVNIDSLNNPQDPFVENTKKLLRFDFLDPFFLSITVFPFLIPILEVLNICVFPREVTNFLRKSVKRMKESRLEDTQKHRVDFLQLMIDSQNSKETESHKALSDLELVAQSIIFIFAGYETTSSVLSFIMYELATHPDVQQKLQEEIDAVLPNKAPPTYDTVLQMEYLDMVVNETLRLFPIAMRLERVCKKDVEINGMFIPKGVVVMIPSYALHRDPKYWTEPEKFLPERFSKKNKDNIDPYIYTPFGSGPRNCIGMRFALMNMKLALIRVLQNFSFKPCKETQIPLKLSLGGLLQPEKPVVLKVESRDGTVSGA
Sequence of Histamine H1 receptor (Cavia porcellus) (P31389 whole entry): as the sequence (P31389 whole entry) above

Row | Structure (SMILES) | Vd [1] | inhibition at 25 µM [2] | clearance [3] | IC50 [4] | ED50 [5] | ED50 [6] | ED50 [7] | Activity [8] | ED50 [9] | half-life [10] | Activity [11] | Activity [12] | IC50 [13] | Activity [14] | Activity [15]
1 | COCCn1cc(C2CCN(Cc3ccc(OC)c(C(=O)O)c3)CC2)c2ccccc21 | 0.6 L/kg | -9% | 3.33 mL/min/kg | > 10 µM | 0.14 mg/kg (antagonist) | 0.05 mg/kg | 0.03 mg/kg | inactive | 9.5 mg/kg | 3.9 h |  |  |  |  | 
2 | COc1ccc(CN2CCC(c3cn(Cc4cccs4)c4cc(F)ccc34)CC2)cc1C(=O)O | 1.1 L/kg |  | 5 mL/min/kg | > 10 µM | 0.66 mg/kg (antagonist) | 0.2 mg/kg |  |  | 29 mg/kg | 3.8 h |  |  |  |  | 
3 | CCOCCn1cc(C2CCN(Cc3ccc(C(=O)O)cc3)CC2)c2ccccc21 |  |  |  |  | 0.15 mg/kg (antagonist) |  |  |  | 4.5 mg/kg |  | 7% | 8% |  |  | 
4 | CCOCCn1cc(C2CCN(CCOc3ccccc3C(=O)O)CC2)c2cc(OC)ccc21 | 0.5 L/kg |  | 13.3 mL/min/kg | > 10 µM | 0.08 mg/kg (antagonist) | 0.035 mg/kg |  |  | > 100 mg/kg | 0.9 h |  |  | 0.155 µM (antagonist) |  | 
5 | CCCCn1cc(C2CCN(CCOc3ccccc3C(=O)O)CC2)c2ccc(F)cc21 |  |  |  | > 10 µM | 0.14 mg/kg (antagonist) | 0.07 mg/kg |  |  | 10 mg/kg |  |  |  | 0.047 µM (antagonist) |  | 
6 | O=C(O)COCCN1CCN(C(c2ccccc2)c2ccc(Cl)cc2)CC1 (centres undefined) |  |  |  |  |  |  |  |  |  |  |  |  |  | inactive | 
7 | COc1ccc(CN2CCC(c3cn(Cc4cccs4)c4ccccc34)CC2)cc1C(=O)O | 1.8 L/kg | -5% | 10 mL/min/kg | > 10 µM | 0.56 mg/kg (antagonist) | 0.24 mg/kg | 0.32 mg/kg |  | 11.5 mg/kg | 3.1 h |  |  |  |  | inactive
8 | CCOC(=O)N1CCC(=C2c3ccc(Cl)cc3CCc3cccnc32)CC1 [LORATADINE] |  |  |  |  |  |  | 0.75 mg/kg |  |  |  |  |  |  |  | inactive
9 | O=C(O)c1ccccc1OCCN1CCC(c2cn(CCC3OCCO3)c3ccccc23)CC1 | 0.5 L/kg |  | 5 mL/min/kg | 6.5 µM | 0.9 mg/kg (antagonist) | 0.46 mg/kg |  |  | > 100 mg/kg | 2.9 h |  |  |  |  | 
10 | CCCCn1cc(C2CCN(CCOc3ccccc3C(=O)O)CC2)c2ccccc21 | 0.4 L/kg |  | 6.67 mL/min/kg | > 10 µM | 0.8 mg/kg (antagonist) | 0.74 mg/kg |  |  | 100 mg/kg | 1.6 h |  |  |  |  | 
11 | O=C(O)c1ccccc1OCCN1CCC(c2cn(Cc3ccoc3)c3cc(F)ccc23)CC1 |  |  |  | > 10 µM | 0.17 mg/kg (antagonist) | 0.12 mg/kg |  |  | 19 mg/kg |  |  |  | 0.042 µM (antagonist) |  | 
12 | COCCn1cc(C2CCN(CCOc3ccccc3C(=O)O)CC2)c2ccc(F)cc21 | 0.3 L/kg | 15% | 1.67 mL/min/kg | > 10 µM | 0.13 mg/kg (antagonist) | 0.29 mg/kg | 0.16 mg/kg | inactive | 40 mg/kg | 3.4 h |  |  | 0.14 µM (antagonist) |  | 
13 | CCOCCn1cc(C2CCN(CCOc3ccccc3C(=O)O)CC2)c2ccccc21 | 0.7 L/kg | 0% | 10 mL/min/kg | 10 µM | 0.22 mg/kg (antagonist) | 0.1 mg/kg | 0.02 mg/kg |  | 8 mg/kg | 1.1 h |  |  |  |  | inactive
14 | CCOCCn1cc(C2CCN(Cc3ncccc3C(=O)O)CC2)c2ccccc21 |  |  |  |  |  |  |  |  |  |  | 11% | 4% |  |  | 

From ChEMBL document CHEMBL1149258, “Synthesis and structure-activity relationships of novel histamine H1 antagonists: indolylpiperidinyl benzoic acid derivatives” (J Med Chem, 2004)
